Assay results as given in ChEMBL document CHEMBL3085725, “Design, synthesis and molecular modelling studies of novel 3-acetamido-4-methyl benzoic acid derivatives as inhibitors of protein tyrosine phosphatase 1B” (Eur J Med Chem, 2013).

How the values were obtained:
[1] = biological target: T1, Tyrosine-protein phosphatase non-receptor type 1 (Homo sapiens) (UniProt P18031); assay: Inhibition of recombinant human PTP1B at 10 uM by malachite green assay relative to control
T1 sequence (whole entry): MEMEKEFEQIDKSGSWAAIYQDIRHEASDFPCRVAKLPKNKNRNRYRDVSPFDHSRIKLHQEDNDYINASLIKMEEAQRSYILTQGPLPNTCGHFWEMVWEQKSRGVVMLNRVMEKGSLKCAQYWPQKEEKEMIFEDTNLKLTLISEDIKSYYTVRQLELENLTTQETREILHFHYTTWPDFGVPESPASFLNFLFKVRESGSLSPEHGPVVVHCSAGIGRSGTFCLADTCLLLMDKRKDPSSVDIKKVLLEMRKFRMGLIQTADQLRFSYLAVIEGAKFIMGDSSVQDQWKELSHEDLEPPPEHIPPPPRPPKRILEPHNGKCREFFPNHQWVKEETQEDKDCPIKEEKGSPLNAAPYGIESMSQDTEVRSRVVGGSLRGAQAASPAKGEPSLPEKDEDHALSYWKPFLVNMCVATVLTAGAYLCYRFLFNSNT
Procedure, shortened: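 Human recombinant PTP1B incubated with test compound at 10 µM; DMSO as control. Colorimetric, non-radioactive assay detecting free phosphate released, read with Biomol red phosphate reagent (malachite green basis). Percent inhibition is calculated against control activity without inhibitor, taken as 100%, from three independent sets of experiments.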

[2] = biological target: T2, Tyrosine-protein phosphatase non-receptor type 1 (Homo sapiens, UniProt P18031); assay: Inhibition of recombinant human PTP1B by malachite green assay
T2 sequence (P18031 whole entry): T1 sequence (whole entry)
Procedure, shortened: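 Human recombinant PTP1B; compounds giving around 50% inhibition at 10 µM are retested at six concentrations. Free phosphate released is detected colorimetrically with Biomol red (malachite green).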

Danio rerio [3] = species on record: Danio rerio; assay: Toxicity in zebra fish embryo assessed as death at 10 uM after 24 to 72 hrs by visible light microscopy; type: organism-based; details: zebrafish, in vivo
Procedure, shortened: (§1)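 Wild-type Indian zebrafish strain kept at 28 °C, 14:10 h light/dark. Embryos from natural mating raised 24 h in E3 medium, dechorionated at 24 hpf with 500 µg/ml Pronase K for 10 min. Six embryos per well exposed to compound at 10 µM final in 0.1% DMSO for 24, 48 and 72 h. Controls received 0.1% DMSO. Embryos scored under visible light microscopy at intervals.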

Danio rerio [4] = assay: Toxicity in zebra fish embryo assessed as oedema at 10 uM after 24 to 72 hrs by visible light microscopy; type: organism-based; details: zebrafish, in vivo; procedure, shortened: as §1
Danio rerio [5] = species on record: Danio rerio; assay: Toxicity in zebra fish embryo assessed as deformation at 10 uM after 24 to 72 hrs by visible light microscopy; type: organism-based; details: zebrafish, in vivo; procedure, shortened: as §1
Danio rerio [6] = species on record: Danio rerio; assay: Toxicity in zebra fish embryo assessed as developmental delay at 10 uM after 24 to 72 hrs by visible light microscopy; type: organism-based; details: zebrafish, in vivo; procedure, shortened: as §1

Compound	inhibition [1] [%]	IC50 [2] [µM]	also measured
Cc1ccc(C(=O)O)cc1NC(=O)CSc1nc2ccccc2[nH]1	47.8	15.2	
COc1ccc2[nH]c(SCC(=O)Nc3cc(C(=O)O)ccc3C)nc2c1	57.5	8.2	Activity (Danio rerio [3]): Non-toxic; Activity (Danio rerio [4]): Non-toxic; Activity (Danio rerio [5]): Non-toxic; Activity (Danio rerio [6]): Non-toxic
Cc1ccc(C(=O)O)cc1NC(=O)CSc1nc2ccccc2s1	57.5	8.5	
COc1cc(-c2nnc(SCC(=O)Nc3cc(C(=O)O)ccc3C)o2)cc(OC)c1OC	50.7	9.7	
Cc1ccc(C(=O)O)cc1NC(=O)CSc1nnc(-c2ccc(Cl)cc2Cl)o1	43.3		
Cc1ccc(C(=O)O)cc1NC(=O)CSc1nc2cc([N+](=O)[O-])ccc2[nH]1	26.9		
Cc1ccc(C(=O)O)cc1NC(=O)CSc1nc2ccccc2o1	32.8		

More lines, main results first:

inhibition [1] [%]	IC50 [2] [µM]	Compound	also measured
38.8		Cc1ccc(C(=O)O)cc1NC(=O)CSc1nnc(-c2ccccc2O)o1	
27.5		Cc1ccc(C(=O)O)cc1NC(=O)CSc1nnc(-c2ccccc2Cl)o1	
29.9		Cc1ccc(C(=O)O)cc1NC(=O)CSc1nnc(-c2cccc(Cl)c2Cl)o1	
51.5	8.9	Cc1ccc(-c2nnc(SCC(=O)Nc3cc(C(=O)O)ccc3C)o2)cc1	
47	10.3	Cc1ccc(C(=O)O)cc1NC(=O)CSc1nnc(-c2ccc(O)cc2)o1	
